# Data as given in ChEMBL document CHEMBL1147780, “Peptide inhibitors of Dengue virus NS3 protease. Part 1: Warhead” (Bioorg Med Chem Lett, 2006).
# Where a SMILES comes first, the peptide text is derived from it. [ ]: non-standard residue; d: D form. The star is where a group is joined. Nle = CCCC[C@H](N)C(=O)O; Bz = O=C(c1ccccc1)*; CF3 = FC(F)(F)*
# Biological target: Genome polyprotein (dengue virus type 2, UniProt P29990)
# Assay: Inhibitory activity against CF40.NS3pro from Dengue virus type 2
# Summary of the method: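 Enzyme: truncated dengue 2 NS3 protease fused through a flexible linker to a […] NS2B region. Inhibitors tested in 96-well format in 50 mM Tris, pH 8.5, with 1 mM CHAPS. Values reported as Ki.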
# Genome polyprotein, sequence (P29990 1346-1475 limits assumed): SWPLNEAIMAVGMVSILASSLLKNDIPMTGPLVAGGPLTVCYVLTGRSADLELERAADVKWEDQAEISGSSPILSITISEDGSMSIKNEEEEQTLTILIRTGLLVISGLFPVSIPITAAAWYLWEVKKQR
# Genome polyprotein, sequence (P29990 1476-2093 limits assumed): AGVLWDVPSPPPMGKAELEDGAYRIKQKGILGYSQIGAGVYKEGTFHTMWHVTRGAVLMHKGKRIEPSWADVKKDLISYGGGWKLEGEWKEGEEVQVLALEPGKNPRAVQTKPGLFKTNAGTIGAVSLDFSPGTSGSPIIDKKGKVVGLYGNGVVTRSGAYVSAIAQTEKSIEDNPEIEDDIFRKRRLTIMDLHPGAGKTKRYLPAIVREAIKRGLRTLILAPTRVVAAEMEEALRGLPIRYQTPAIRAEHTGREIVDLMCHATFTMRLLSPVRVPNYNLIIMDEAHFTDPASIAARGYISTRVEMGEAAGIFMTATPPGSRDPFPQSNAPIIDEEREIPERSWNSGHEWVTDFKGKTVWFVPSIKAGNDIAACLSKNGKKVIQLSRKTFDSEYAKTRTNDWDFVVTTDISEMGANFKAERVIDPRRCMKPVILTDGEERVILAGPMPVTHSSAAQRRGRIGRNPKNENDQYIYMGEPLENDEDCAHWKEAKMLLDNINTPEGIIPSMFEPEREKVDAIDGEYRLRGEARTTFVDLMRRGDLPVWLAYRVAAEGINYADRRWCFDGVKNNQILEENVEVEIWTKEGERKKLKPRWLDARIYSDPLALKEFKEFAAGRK
row,Compound,Ki [µM]
1,CCCC[C@H](NC(=O)c1ccccc1)C(=O)N[C@@H](CCCCN)C(=O)N[C@@H](CCCN=C(N)N)C(=O)N[C@@H](CCCN=C(N)N)C(=O)C(F)(F)F (Bz-[Nle]KRR-CF3),0.85
2,CCCC[C@H](NC(=O)c1ccccc1)C(=O)N[C@@H](CCCCN)C(=O)N[C@H](C(=O)N[C@H](C=O)CCCN=C(N)N)[C@@H](C)O (Bz-[Nle]KTR-aldehyde),> 500
3,CCCC[C@H](NC(=O)c1ccccc1)C(=O)N[C@@H](CCCCN)C(=O)N[C@@H](CCCNC(=N)N)C(=O)N[C@@H](CCCNC(=N)N)C(=O)c1nc2ccccc2o1,82.9
4,CCCC[C@H](NC(=O)c1ccccc1)C(=O)N[C@@H](CCCCN)C(=O)N[C@H](C(=O)N[C@@H](CCCN=C(N)N)C(=O)O)[C@@H](C)O (Bz-[Nle]KTR-OH),> 500
5,CCCC[C@H](NC(=O)c1ccccc1)C(=O)N[C@@H](CCCCN)C(=O)N[C@@H](CCCN=C(N)N)C(=O)N[C@@H](CCCN=C(N)N)B(O)O,0.043
6,CCCC[C@H](NC(=O)c1ccccc1)C(=O)N[C@@H](CCCCN)C(=O)N[C@@H](CCCN=C(N)N)C(=O)N[C@@H](CCCN=C(N)N)C(=O)NS(=O)(=O)C(F)(F)F,> 500
7,CCCC[C@H](NC(=O)c1ccccc1)C(=O)N[C@@H](CCCCN)C(=O)N[C@@H](CCCN=C(N)N)C(=O)N[C@@H](CCCN=C(N)N)C(=O)O (Bz-[Nle]KRR-OH),> 500
8,CCCC[C@H](NC(=O)c1ccccc1)C(=O)N[C@@H](CCCCN)C(=O)N[C@@H](CCCN=C(N)N)C(=O)N[C@@H](CCCN=C(N)N)C(N)=O (Bz-[Nle]KRR-NH2),128
9,CCCC[C@H](NC(=O)c1ccccc1)C(=O)N[C@@H](CCCCN)C(=O)N[C@@H](CCCN=C(N)N)C(=O)N[C@@H](CCCN=C(N)N)C(O)C(=O)NCc1ccccc1 (stereo partly specified),178
10,CCCC[C@H](NC(=O)c1ccccc1)C(=O)N[C@@H](CCCCN)C(=O)N[C@@H](CCCNC(=N)N)C(=O)N[C@@H](CCCNC(=N)N)C(=O)c1nccs1,42.8
11,CCCC[C@H](NC(=O)c1ccccc1)C(=O)N[C@@H](CCCCN)C(=O)N[C@H](C(=O)N[C@@H](CCCN=C(N)N)C(N)=O)[C@@H](C)O (Bz-[Nle]KTR-NH2),> 500
